Among the data in ChEMBL document CHEMBL1127305, “kappa Opioid receptor selective affinity labels: electrophilic benzeneacetamides as kappa-selective opioid antagonists” (J Med Chem, 1994) are Recovery and IC50 values, retold here.

Common to all, as to type: functional, organism-based
The species named for experiment [1] is Cavia porcellus. Description: Tested for wash-resistant activity in guinea pig ileal longitudinal muscle preparation, after forty washes with Kreb's buffer pre-incubated with compound. Conditions: Muscle tissue. Summed up:
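Electrically stimulated guinea pig ileal longitudinal muscle was incubated with agonist, then given forty washes with Krebs' buffer. Read-out was percent recovery of twitch height.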

The species entered for experiment [2] is Cavia porcellus. Description: Tested for wash-resistant activity after forty post-washes (for removal of naltrexone) with Kreb's buffer pre-incubated with compound. Summed up:
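Agonist-treated guinea pig ileal longitudinal muscle was washed, then incubated with naltrexone (500 nM) for 15 min. A further forty washes with Krebs' buffer followed. Read-out was percent recovery of twitch height.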

The species named for experiment [3] is Cavia porcellus. Briefly: Tested for agonist potency by conducting tests on electrically stimulated guinea pig ileal longitudinal muscle preparation. The note with it: Muscle tissue. The gist of the method: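 Electrically stimulated guinea pig ileal longitudinal muscle preparation. Values are arithmetic means of at least three experiments.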
For experiment [4], the species on record is Cavia porcellus. Briefly: Tested for wash-resistant activity by incubating guinea pig ileal longitudinal muscle (pre-treated with the compound) with naltrexone (500 nM).Number of determinations, n=3. Conditions: Muscle tissue. Summed up:
(§1)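 Agonist-treated guinea pig ileal longitudinal muscle was first washed forty times with Krebs' buffer. It was then incubated with naltrexone (500 nM) for 15 min. Read-out was percent recovery of twitch height.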

The species named for experiment [5] is Cavia porcellus. Briefly: Tested for wash-resistant activity by incubating guinea pig ileal longitudinal muscle (pre-treated with the compound) with naltrexone (500 nM). Number of determinations, n=3. Conditions: Muscle tissue. Summed up:
as §1

Regarding `CN(C(=O)Cc1ccc(Cl)c(Cl)c1)[C@H](CN1CCCC1)c1cccc(N=C=S)c1`, the Recovery in experiment [1] amounted to 0%; in experiment [2], 0%; in experiment [4] it was 41%. Further, in experiment [3], the half-maximal inhibitory concentration (IC50) is 23.8 nM.
In the case of `CN(C(=O)Cc1ccc(Cl)c(Cl)c1)[C@H](CN1CCCC1)c1ccccc1` [ICI-199,441], the Recovery in experiment [1] is 20%; in experiment [5], 59%. For the same compound, in experiment [3], the concentration for half-maximal inhibition (IC50) turned out to be 0.27 nM.
In experiment [3], `CN(C(=O)Cc1ccc(Cl)c(Cl)c1)C(CN1CCCC1)c1ccc(N)cc1` (stereo not drawn) yielded a 50% inhibitory concentration (IC50) of 0.65 nM. This counts as sub-nanomolar.
For `COC(=O)/C=C/C(=O)Nc1cccc([C@@H](CN2CCCC2)N(C)C(=O)Cc2ccc(Cl)c(Cl)c2)c1`, the 50% inhibitory concentration (IC50) in experiment [3] is 29 nM.
For the compound `CN(C(=O)Cc1ccc(Cl)c(Cl)c1)[C@H](CN1CCCC1)c1cccc(N)c1`, the half-maximal inhibitory concentration (IC50) in experiment [3] was 0.17 nM. Against the preceding compound, the IC50 is about 170-fold lower.
The same measure, in the same setting: with `CN(C(=O)Cc1ccc(Cl)c(Cl)c1)[C@@H](CN1CCCC1)c1ccccc1` the figure was 198 nM; with `COC(=O)/C=C/C(=O)Nc1ccc([C@@H](CN2CCCC2)N(C)C(=O)Cc2ccc(Cl)c(Cl)c2)cc1`, 11.2 nM.
On the same count and under the same terms, for `CN(C(=O)Cc1ccc(Cl)c(Cl)c1)[C@H](CN1CCCC1)c1ccc(N=C=S)cc1` the value was 38.6 nM.
